Data: PMC9199876 (Clinical and Translational Science, 2022)
Several values for one entry are separate records, joined by “and”; a condition that tells them apart may be missing. Equal values may be shown once. Read-outs that look alike come from different tables or passages of the source.

Columns and labels:
MATE2-K [1] = conditions: at a clinically relevant dose; cited from earlier work
OAT1 [2] = conditions: in vitro; cited from earlier work
[3] = tested on: breast cancer resistance protein (BCRP); conditions: in vitro; cited from earlier work
CYP3A4 [4] = conditions: phase I DDI studies; cited from earlier work
CYP1A2 = conditions: in vitro, clinically relevant dose (0.06 μM); cited from earlier work
[5] = ref data on file, cited from earlier work
[6] = tested on: cytosolic NADPH-dependent reductases; conditions: in vitro; cited from earlier work
OATP1B1/1B3 [7] = conditions: at a clinically relevant dose; cited from earlier work
[8] = phase II, 51 patients with idiopathic or diabetic gastroparesis; cited from earlier work
OATP1B1/1B3 [9] = conditions: in vitro; cited from earlier work
OCT2 [10] = conditions: at a clinically relevant dose; cited from earlier work
CYP2B6 = conditions: in vitro, clinically relevant dose (0.06 μM); cited from earlier work
p-glycoprotein (P-gp) = conditions: in vitro; cited from earlier work
CYP3A = conditions: in vitro, clinically relevant dose (0.06 μM); cited from earlier work
[11] = oral administration, dogs; cited from earlier work
CYP isoforms = conditions: in vitro, clinically relevant dose (0.06 μM); cited from earlier work
CYP2C19 = conditions: in vitro, clinically relevant dose (0.06 μM); cited from earlier work
OAT3 [12] = conditions: in vitro; cited from earlier work
MATE1 [13] = conditions: in vitro; cited from earlier work
[14] = cited from earlier work
CYP2C8 [15] = conditions: in vitro; cited from earlier work
BCRP = conditions: at a clinically relevant dose; cited from earlier work
MATE1 [16] = conditions: at a clinically relevant dose; cited from earlier work
CYP3A4 [17] = conditions: in vitro; cited from earlier work
CYP2D6 = conditions: in vitro, clinically relevant dose (0.06 μM); cited from earlier work
OAT3 [18] = conditions: at a clinically relevant dose; cited from earlier work
OAT1 [19] = conditions: at a clinically relevant dose; cited from earlier work
CYP2C9 = conditions: in vitro, clinically relevant dose (0.06 μM); cited from earlier work
[20] = oral administration, rats; cited from earlier work
CYP2C8 [21] = conditions: in vitro, clinically relevant dose (0.06 μM); cited from earlier work
[22] = Phase I two-way crossover study: plasma pharmacokinetics of trazpiroben and M23; assay type: in vivo, humans (healthy adults); conditions: for AUC∞, geometric mean (mean CV%) / C max, geometric mean (geometric CV%) / T max, median (min, max) / t 1/2z, mean (SD): plasma trazpiroben; for AUC∞, geometric mean (mean CV%): n = 12
How it was run: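 Open-label crossover in healthy adults fasted ≥10 h: a single oral 25 mg capsule, alone or right after a 30-min i.v. infusion of 600 mg rifampin, with ≥7-day washout. Parent and metabolite were measured by LC-MS/MS (range 0.1–50.0 ng/ml; BLOQ set to zero). Noncompartmental analysis used actual sampling times.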

OCT2 [23] = conditions: in vitro; cited from earlier work
bile salt export pump = conditions: at a clinically relevant dose; cited from earlier work
[24] = single and multiple doses, healthy men and women; cited from earlier work
OATP1B1/1B3 [25] = assay: Clinical DDI: effect of single-dose i.v. rifampin; assay type: in vivo, humans (healthy adults); conditions: plasma trazpiroben; trazpiroben with rifampin relative to trazpiroben alone
How it was run: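 Healthy fasted adults (n = 12) in a two-way crossover: an oral 25 mg capsule of test compound alone, or given immediately after 600 mg rifampin i.v. over 30 min. Washout was ≥7 days. Plasma parent and metabolite were assayed by validated LC-MS/MS and analysed noncompartmentally. The ANOVA on log-transformed AUC∞ and Cmax gave the LSM difference (B – A), which was exponentiated to give GMRs with 90% CIs.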

[26] = healthy Japanese individuals; cited from earlier work
[27] = preclinical; cited from earlier work
[28] = Safety and tolerability assessment; assay type: in vivo, humans (healthy adults); conditions: for Number of participants with TEAEs / TEAE: Abdominal pain, upper / TEAE: Cough / TEAE: Dermatitis contact / TEAE: Gastrointestinal disorders / TEAE: Headache / TEAE: Nasal congestion / TEAE: Nervous system disorders / TEAE: Respiratory, thoracic, and mediastinal disorders / TEAE: Sensory disturbance / TEAE: Sinus congestion / TEAE: Skin and subcutaneous tissue disorders / TEAE: Sneezing: n = 12
How it was run: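 Twelve healthy adults received a single oral 25 mg dose with and without i.v. rifampin 600 mg in crossover. TEAEs were monitored throughout. Vital signs and triplicate 12-lead ECGs were taken at screening (day −28 to −2), predose, and 1, 2, 4, 8 and 48 h post dose in each period. Serum chemistry, hematology and urinalysis were also run. Follow-up included a full physical exam, vital signs and ECG.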

MATE2-K [29] = conditions: in vitro; cited from earlier work
[30] = fasted rats, oral radiolabeled trazpiroben, after 24 h
[31] = trazpiroben 25 mg + rifampin 600 mg i.v.
[32] = trazpiroben 25 mg + rifampin 600 mg

O=C(O)c1cccc(CN2CN(C3CCCCC3)C3(CCN(CCCC(=O)c4ccccc4)CC3)C2=O)c1 [trazpiroben, Trazpiroben]
inhibitor of MATE2-K (MATE2-K [1]): not an inhibitor | substrate of OAT1 (OAT1 [2]): not a substrate | substrate of BCRP [3]: not a substrate | sensitivity to CYP3A4 inhibition (CYP3A4 [4]): relatively insensitive | inhibition of CYP1A2 (CYP1A2): does not inhibit | dosed radioactivity excreted in bile ([5]; bile duct cannulated rats): ~ 86% | dosed radioactivity excreted in feces ([5]; bile duct cannulated rats): 11% | dosed radioactivity excreted in urine ([5]; bile duct cannulated rats): 5% | dosed radioactivity excreted in feces [5, 30]: ~ 94% | dosed radioactivity excreted in urine [5, 30]: 6% | share of metabolism via non-CYP cytosolic NADPH-dependent reductases (to M23) [6]: 56.7% | inhibitor of OATP1B1/1B3 (OATP1B1/1B3 [7]): not an inhibitor | safety signals [8]: did not identify any safety signals | substrate of OATP1B1/1B3 (OATP1B1/1B3 [9]): substrate | inhibitor of OCT2 (OCT2 [10]): not an inhibitor | inhibition of CYP2B6 (CYP2B6): does not inhibit | substrate of p-glycoprotein (P-gp) (p-glycoprotein (P-gp)): substrate | inhibition of CYP3A (CYP3A): does not inhibit | absolute bioavailability [11]: ~ 20% | induction of CYP isoforms (CYP isoforms): does not induce | inhibition of CYP2C19 (CYP2C19): does not inhibit | substrate of OAT3 (OAT3 [12]): not a substrate | substrate of MATE1 (MATE1 [13]): not a substrate | accumulation index ([14]; 50 mg twice daily for 5 days): 1.9 | accumulation index ([14]; 100 mg twice daily for 5 days): 1.4 | time to maximum concentration [T max] ([14]; AT-01C study, healthy men and women): ~ 1.1 h | mean half-life ([14]; AT-01C study): 4 h | mean apparent oral clearance ([14]; across single-dose groups of 25–300 mg): 600 to 800 L/h | share of metabolism via CYP2C8 (CYP2C8 [15]): 11.8% | inhibitor of BCRP (BCRP): not an inhibitor | inhibitor of MATE1 (MATE1 [16]): not an inhibitor | share of metabolism via CYP3A4 (CYP3A4 [17]): 25.8% | inhibition of CYP2D6 (CYP2D6): does not inhibit | inhibitor of OAT3 (OAT3 [18]): not an inhibitor | inhibitor of OAT1 (OAT1 [19]): not an inhibitor | inhibition of CYP2C9 (CYP2C9): does not inhibit | absolute bioavailability [20]: ~ 20% | inhibition of CYP2C8 (CYP2C8 [21]): does not inhibit | participants with detectable levels of plasma trazpiroben ([22]; 0.5 h, co-administered with rifampin): all participants | participants with detectable levels of plasma trazpiroben ([22]; 0.5 h after trazpiroben alone): 92% | participants with detectable levels of plasma trazpiroben ([22]; 12 h after trazpiroben alone): 92% | participants with detectable levels of plasma trazpiroben ([22]; 16 h after trazpiroben alone): 42% | participants with detectable levels of plasma trazpiroben ([22]; 16 h post dose, trazpiroben + rifampin): 83% | AUC∞, geometric mean (mean CV%) ([22]; single oral trazpiroben 25 mg alone): 32.7 ng*h/ml and 32.68 (23.9) ng*h/ml | C max, geometric mean (geometric CV%) [22, 31]: 89.62 (68.6) ng/ml | T max, median (min, max) [22, 31]: 1.002 (0.49, 2.00) h | t 1/2z, mean (SD) [22, 31]: 2.028 ± 0.3449 h | C max, geometric mean (geometric CV%) ([22]; trazpiroben 25 mg alone): 14.37 (38.7) ng/ml | T max, median (min, max) ([22]; trazpiroben 25 mg alone): 1.037 (0.50, 2.00) h | t 1/2z, mean (SD) ([22]; trazpiroben 25 mg alone): 4.229 ± 3.7897 h | AUC∞, geometric mean (mean CV%) ([22]; trazpiroben 25 mg oral + rifampin 600 mg i.v.): 168.5 (49.9) ng*h/ml | CL/F, geometric mean (geometric CV%) [22, 31]: 148.4 (49.9) L/h | V z/F, geometric mean (geometric CV%) [22, 31]: 428.1 (49.9) L | CL/F, geometric mean (geometric CV%) ([22]; trazpiroben 25 mg alone): 765.1 (23.9) L/h | V z/F, geometric mean (geometric CV%) ([22]; trazpiroben 25 mg alone): 3469 (70.7) L | substrate of OCT2 (OCT2 [23]): not a substrate | inhibitor of bile salt export pump (bile salt export pump): not an inhibitor | tolerability [24]: well‐tolerated | AUC∞ geometric mean ratio (90% CI) (OATP1B1/1B3 [25]): 5.16 (4.25–6.25) fold | C max geometric mean ratio (90% CI) (OATP1B1/1B3 [25]): 6.24 (4.62–8.42) fold | tolerability [26]: well‐tolerated | accumulation after repeated doses [27]: minor accumulation | increase of plasma concentrations with dose [27]: dose‐proportional manner | serum chemistry, hematology, urinalysis, vital signs, and ECG results ([28]; all participants, throughout the study): remained within normal limits | AE relating to QT prolongation ([28]; current study): no clinically relevant AE relating to QT prolongation | Number of participants with TEAEs ([28]; overall (both treatments)): 6 (50) n (%) | TEAE: Abdominal pain, upper ([28]; overall (both treatments)): 1 (8) n (%) | TEAE: Cough ([28]; overall (both treatments)): 1 (8) n (%) | TEAE: Dermatitis contact ([28]; overall (both treatments)): 1 (8) n (%) | TEAE: Gastrointestinal disorders ([28]; overall (both treatments)): 1 (8) n (%) | TEAE: Headache ([28]; overall (both treatments)): 2 (17) n (%) | TEAE: Nasal congestion ([28]; overall (both treatments)): 1 (8) n (%) | TEAE: Nervous system disorders ([28]; overall (both treatments)): 3 (25) n (%) | TEAE: Respiratory, thoracic, and mediastinal disorders ([28]; overall (both treatments)): 2 (17) n (%) | TEAE: Sensory disturbance ([28]; overall (both treatments)): 1 (8) n (%) | TEAE: Sinus congestion ([28]; overall (both treatments)): 1 (8) n (%) | TEAE: Skin and subcutaneous tissue disorders ([28]; overall (both treatments)): 1 (8) n (%) | TEAE: Sneezing ([28]; overall (both treatments)): 1 (8) n (%) | tolerability ([28]; single agent or in combination with rifampin, healthy participants): well‐tolerated | Number of participants with TEAEs [28, 32]: 2 (17) n (%) | TEAE: Abdominal pain, upper [28, 32]: 0 (0) n (%) | TEAE: Cough [28, 32]: 1 (8) n (%) | TEAE: Dermatitis contact [28, 32]: 0 (0) n (%) | TEAE: Gastrointestinal disorders [28, 32]: 0 (0) n (%) | TEAE: Headache [28, 32]: 1 (8) n (%) | TEAE: Nasal congestion [28, 32]: 1 (8) n (%) | TEAE: Nervous system disorders [28, 32]: 1 (8) n (%) | TEAE: Respiratory, thoracic, and mediastinal disorders [28, 32]: 1 (8) n (%) | TEAE: Sensory disturbance [28, 32]: 0 (0) n (%) | TEAE: Sinus congestion [28, 32]: 0 (0) n (%) | TEAE: Skin and subcutaneous tissue disorders [28, 32]: 0 (0) n (%) | TEAE: Sneezing [28, 32]: 0 (0) n (%) | Number of participants with TEAEs ([28]; trazpiroben 25 mg alone): 6 (50) n (%) | TEAE: Abdominal pain, upper ([28]; trazpiroben 25 mg alone): 1 (8) n (%) | TEAE: Cough ([28]; trazpiroben 25 mg alone): 0 (0) n (%) | TEAE: Dermatitis contact ([28]; trazpiroben 25 mg alone): 1 (8) n (%) | TEAE: Gastrointestinal disorders ([28]; trazpiroben 25 mg alone): 1 (8) n (%) | TEAE: Headache ([28]; trazpiroben 25 mg alone): 2 (17) n (%) | TEAE: Nasal congestion ([28]; trazpiroben 25 mg alone): 0 (0) n (%) | TEAE: Nervous system disorders ([28]; trazpiroben 25 mg alone): 3 (25) n (%) | TEAE: Respiratory, thoracic, and mediastinal disorders ([28]; trazpiroben 25 mg alone): 1 (8) n (%) | TEAE: Sensory disturbance ([28]; trazpiroben 25 mg alone): 1 (8) n (%) | TEAE: Sinus congestion ([28]; trazpiroben 25 mg alone): 1 (8) n (%) | TEAE: Skin and subcutaneous tissue disorders ([28]; trazpiroben 25 mg alone): 1 (8) n (%) | TEAE: Sneezing ([28]; trazpiroben 25 mg alone): 1 (8) n (%) | participants reporting contact dermatitis ([28]; trazpiroben alone): 8% | participants reporting headache ([28]; trazpiroben alone): 17% | participants reporting sensory disturbance ([28]; trazpiroben alone): 8% | participants reporting sinus congestion ([28]; trazpiroben alone): 8% | participants reporting upper abdominal pain ([28]; trazpiroben alone): 8% | severity of TEAEs ([28]; whole study): mild | number of TEAEs recorded ([28]; whole study, 12 participants): 10 | deaths, serious AEs, discontinuations due to an AE ([28]; whole study, trazpiroben alone and with rifampin): no deaths, serious AEs, or discontinuations due to an AE | substrate of MATE2-K (MATE2-K [29]): not a substrate
